Results on 24 molecules are retold here after ChEMBL document CHEMBL1153176, “2,6-Dithienyl-4-furyl pyridines: Synthesis, topoisomerase I and II inhibition, cytotoxicity, structure-activity relationship, and docking study” (Bioorg Med Chem Lett, 2010).

Broadly, the inhibition is the relative decrease from the control value, in per cent. A low value points to a response near the control. The term pIC50 denotes the negative decadic logarithm of the IC50, by convention in mol/L. Higher therefore signals a low IC50.

pIC50: −log10 of the molar value. Structures can show the parent of a compound that is named as a salt.

The target of test [1] is DNA topoisomerase 2-alpha (Homo sapiens) (UniProt P11388). The experiment in a line: Inhibition of human topoisomerase 2 alpha-mediated relaxation of supercoiled pBR322 DNA at 100 uM after 30 mins by agarose gel electrophoresis. The essentials: (§1)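 Human topo II (0.3 U) with 0.2 μg pBR322 in 50 mM Tris–HCl pH 8.0, 120 mM KCl, 10 mM MgCl2, 0.5 mM ATP, 0.5 mM DTT and BSA. Compound at 20 or 100 μM, 37 °C for 30 min. Stopped with 0.77% SDS/77 mM EDTA, run on 1% agarose at 1.5 V/cm for 10 h in TBE, stained with ethidium bromide.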

For test [2], the species on record is Bos taurus. The test can be described thus: Inhibition of calf thymus topoisomerase 1-mediated relaxation of supercoiled pBR322 DNA at 20 uM after 30 mins by agarose gel electrophoresis. The essentials: (§2)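 Compound at 20 or 100 μM, 37 °C for 30 min. Stopped with SDS/dye mix, run on 1% agarose in TBE for 10 h, stained with ethidium bromide (0.5 μg/mL).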
For test [3], the species on record is Bos taurus. The experiment in a line: Inhibition of calf thymus topoisomerase 1-mediated relaxation of supercoiled pBR322 DNA at 100 uM after 30 mins by agarose gel electrophoresis. Summed up: as §2
Test [4] has as its target DNA topoisomerase 2-alpha (Homo sapiens) (UniProt P11388). The test can be described thus: Inhibition of human topoisomerase 2 alpha-mediated relaxation of supercoiled pBR322 DNA at 20 uM after 30 mins by agarose gel electrophoresis. The essentials: as §1
A further test concerns DU-145. The experiment in a line: Cytotoxicity against human DU145 cells after 3 days. The class given is functional, cell-based. The conditions noted are these: DU-145, 72 h. The essentials:
(§3)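 Cells seeded at 2–4 × 10⁴ per well and held overnight at 37 °C, 5% CO₂ in medium with 10% FBS. On day 1 the medium was replaced with medium holding graded compound concentrations. Absorbance read at 450 nm. IC50 from a four-parameter logistic fit of the 450 nm readings.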

In a further test the test system is HCT-116. The experiment in a line: Cytotoxicity against human HCT116 cells after 3 days. The class given is functional, cell-based. The conditions noted are these: HCT-116, 72 h. Summed up:
as §3

For another test, the system named is MDA-MB-231. The experiment in a line: Cytotoxicity against human MDA-MB-231 cells after 3 days. It is filed as functional, cell-based. Conditions: MDA-MB-231, 72 h. The essentials:
as §3

The next test deals with HeLa. The test can be described thus: Cytotoxicity against human HeLa cells after 3 days. The class given is functional, cell-based. The conditions noted are these: 72 h. The essentials:
as §3

A further test deals with MCF7. The experiment in a line: Cytotoxicity against human MCF7 cells after 3 days. The class given is functional, cell-based. The conditions noted are these: MCF7, 72 h. The essentials: as §3

DNA topoisomerase 2-alpha (Homo sapiens), sequence (P11388 whole entry): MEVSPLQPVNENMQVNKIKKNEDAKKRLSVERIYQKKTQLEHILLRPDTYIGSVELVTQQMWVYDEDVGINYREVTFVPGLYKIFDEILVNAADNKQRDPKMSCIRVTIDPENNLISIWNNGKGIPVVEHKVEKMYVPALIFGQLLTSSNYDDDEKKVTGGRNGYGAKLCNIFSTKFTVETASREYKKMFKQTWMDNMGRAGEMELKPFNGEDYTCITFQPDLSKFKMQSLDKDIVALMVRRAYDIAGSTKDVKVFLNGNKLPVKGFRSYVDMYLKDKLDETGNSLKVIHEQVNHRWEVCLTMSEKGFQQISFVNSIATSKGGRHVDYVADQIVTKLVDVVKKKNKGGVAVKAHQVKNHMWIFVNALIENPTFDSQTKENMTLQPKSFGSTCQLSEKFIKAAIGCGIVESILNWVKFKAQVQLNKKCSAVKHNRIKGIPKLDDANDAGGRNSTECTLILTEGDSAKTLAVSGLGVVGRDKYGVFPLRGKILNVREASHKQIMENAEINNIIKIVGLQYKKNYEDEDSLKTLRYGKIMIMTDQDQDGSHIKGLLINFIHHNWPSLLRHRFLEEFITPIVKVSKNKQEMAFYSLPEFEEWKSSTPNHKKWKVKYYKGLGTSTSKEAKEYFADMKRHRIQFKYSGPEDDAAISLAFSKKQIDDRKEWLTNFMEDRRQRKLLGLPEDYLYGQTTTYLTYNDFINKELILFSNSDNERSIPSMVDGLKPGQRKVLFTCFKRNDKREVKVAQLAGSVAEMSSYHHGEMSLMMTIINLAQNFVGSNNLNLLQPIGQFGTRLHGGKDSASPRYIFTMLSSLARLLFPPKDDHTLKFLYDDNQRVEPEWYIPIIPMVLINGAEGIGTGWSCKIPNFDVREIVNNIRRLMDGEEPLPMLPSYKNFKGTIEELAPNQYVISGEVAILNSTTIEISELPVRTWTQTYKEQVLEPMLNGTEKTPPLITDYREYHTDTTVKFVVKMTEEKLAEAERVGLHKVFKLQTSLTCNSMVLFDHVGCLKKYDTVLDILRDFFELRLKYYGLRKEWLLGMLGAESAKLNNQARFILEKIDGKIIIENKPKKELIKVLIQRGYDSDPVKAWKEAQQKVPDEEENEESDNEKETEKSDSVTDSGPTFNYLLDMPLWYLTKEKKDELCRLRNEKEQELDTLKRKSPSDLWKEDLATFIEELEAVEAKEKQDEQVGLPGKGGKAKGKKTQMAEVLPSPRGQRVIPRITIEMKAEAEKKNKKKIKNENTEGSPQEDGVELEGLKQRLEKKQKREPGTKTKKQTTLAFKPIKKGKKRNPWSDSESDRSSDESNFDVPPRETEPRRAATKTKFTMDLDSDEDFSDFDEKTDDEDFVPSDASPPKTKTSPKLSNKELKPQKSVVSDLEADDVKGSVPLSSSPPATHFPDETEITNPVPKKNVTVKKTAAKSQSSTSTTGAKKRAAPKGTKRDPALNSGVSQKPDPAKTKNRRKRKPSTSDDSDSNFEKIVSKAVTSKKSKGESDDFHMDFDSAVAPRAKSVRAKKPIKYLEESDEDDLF

On to `Cc1ccsc1-c1cc(-c2ccoc2)cc(-c2ccsc2)n1`, for which the inhibition in test [1] stood at 0%; in the test listed under Bos taurus [2] it was 0%; in the test listed under Bos taurus [3], 13%; in [4], 0%.
As to `Clc1ccc(-c2cc(-c3ccsc3)nc(-c3ccsc3)c2)o1`, the inhibition in test [1] stood at 8%; in the test listed under Bos taurus [2], 0%; in the test listed under Bos taurus [3], 14%; in test [4] it was 0%.
Take `Clc1ccc(-c2cc(-c3ccsc3)nc(-c3cccs3)c2)o1`: the pIC50 with DU-145 was less than 4.00; in the test on HCT-116, less than 4.00; with MDA-MB-231, 4.57; in the test on HeLa it was 4.36; in the test on MCF7, less than 4.00. In addition, the inhibition was 55% in test [1], 12% in the test listed under Bos taurus [2], 50% in the test filed under Bos taurus [3] and 7% in test [4].
As to `Cc1ccc(-c2cc(-c3cccs3)nc(-c3cc(C)sc3C)c2)o1`, the inhibition in test [1] worked out at 0%; in the test listed under Bos taurus [2], 0%; in the test filed under Bos taurus [3], 5%; in test [4], 0%.
Consider `Cc1ccsc1-c1cc(-c2ccoc2)cc(-c2sccc2C)n1`, for which the inhibition was 0% in test [1], 15% in the test listed under Bos taurus [2], 30% in the test filed under Bos taurus [3] and 0% in test [4].
As for `Cc1ccc(-c2cc(-c3cccs3)nc(-c3cccs3)c2)o1`, the inhibition in test [1] turned out to be 8%; in the test listed under Bos taurus [2], 0%; in the test listed under Bos taurus [3] it was 3%; in test [4], 0%.
Regarding `Cc1ccsc1-c1cc(-c2ccco2)cc(-c2sccc2C)n1`, the pIC50 is 4.01 with DU-145; less than 4.00 in the test on HCT-116; 4.42 in the test with MDA-MB-231; 4.45 with HeLa; less than 4.00 with MCF7. Besides, the inhibition in test [1] came out at 23%; in the test filed under Bos taurus [2], 88%; in the test filed under Bos taurus [3] it was 92%; in test [4], 14%.
In the case of `Clc1ccc(-c2cc(-c3cccs3)nc(-c3cccs3)c2)o1`, the negative-log IC50 (pIC50) was 4.05 in the test on DU-145; 4.02 in the test on HCT-116; 4.26 with MDA-MB-231; 4.26 in the test on HeLa; less than 4.00 in the test with MCF7. The inhibition in [1] is 35%; in the test filed under Bos taurus [2], 12%; in the test filed under Bos taurus [3] it was 42%; in test [4] it was 0%.
`Cc1ccc(-c2cc(-c3ccsc3)nc(-c3ccsc3)c2)o1`: the inhibition stood at 5% in test [1], 0% in the test listed under Bos taurus [2], 0% in the test filed under Bos taurus [3] and 0% in [4].
Regarding `Cc1ccsc1-c1cc(-c2ccco2)cc(-c2ccsc2)n1`, the pIC50 in the test with DU-145 is less than 4.00; in the test on HCT-116 it was 4.29; with MDA-MB-231, 4.38; in the test with HeLa, 4.72; with MCF7 it was less than 4.00. Also, the inhibition is 58% in [1], 9% in the test listed under Bos taurus [2], 52% in the test filed under Bos taurus [3] and 11% in test [4].
With `Cc1ccc(-c2cc(-c3ccsc3)nc(-c3sccc3C)c2)o1`, the inhibition (in test [1]; in the test filed under Bos taurus [2]; in the test listed under Bos taurus [3]; in test [4]) was 0% in each case.
Turning to `Cc1ccsc1-c1cc(-c2ccco2)cc(-c2cccs2)n1`, the pIC50 is less than 4.00 with DU-145; 4.25 in the test with HCT-116; 4.22 in the test with MDA-MB-231; 4.75 in the test with HeLa; less than 4.00 in the test on MCF7. The inhibition was found to be 28% in [1], 12% in the test filed under Bos taurus [2], 51% in the test filed under Bos taurus [3] and 9% in [4].
In the case of `c1csc(-c2cc(-c3ccoc3)cc(-c3ccsc3)n2)c1`, the inhibition was found to be 18% in test [1], 0% in the test filed under Bos taurus [2], 0% in the test listed under Bos taurus [3] and 1% in test [4].
For `Cc1ccc(-c2cc(-c3ccsc3)nc(-c3cc(C)sc3C)c2)o1`, the inhibition in [1] is 7%; in the test filed under Bos taurus [2], 0%; in the test filed under Bos taurus [3], 0%; in test [4], 0%.
As to `CC[C@@]1(O)C(=O)OCc2c1cc1n(c2=O)Cc2cc3ccccc3nc2-1` [CAMPTOTHECIN], the pIC50 in the test with DU-145 was 5.84; in the test with HCT-116, 5.56; in the test with MDA-MB-231, 5.96; in the test with HeLa it was 5.73; in the test on MCF7, 5.13. In addition, the inhibition in the test filed under Bos taurus [2] was found to be 41%; in the test listed under Bos taurus [3], 54%.
In the case of `COc1cc([C@@H]2c3cc4c(cc3[C@@H](O[C@@H]3O[C@@H]5CO[C@@H](C)O[C@H]5[C@H](O)[C@H]3O)[C@H]3COC(=O)[C@H]23)OCO4)cc(OC)c1O` [ETOPOSIDE], the pIC50 in the test on DU-145 is 4.68; in the test with HCT-116, 4.75; in the test with MDA-MB-231 it was 4.77; with HeLa, 5.07; in the test on MCF7, 4.74. In addition, the inhibition in [1] amounted to 73%; in test [4], 36%.
Take `c1csc(-c2cc(-c3ccoc3)cc(-c3cccs3)n2)c1`: the negative-log IC50 (pIC50) in the test with DU-145 was less than 4.00; in the test with HCT-116, 4.30; in the test with MDA-MB-231, 4.63; in the test with HeLa, 5.06; in the test with MCF7, less than 4.00. The inhibition in [1] came out at 70%; in the test listed under Bos taurus [2] it was 0%; in the test filed under Bos taurus [3] it was 0%; in [4], 15%.
Consider `c1cc(-c2cc(-c3ccsc3)nc(-c3ccsc3)c2)co1`, for which the inhibition worked out at 12% in test [1], 0% in the test listed under Bos taurus [2], 0% in the test listed under Bos taurus [3] and 4% in test [4].
In the case of `c1coc(-c2cc(-c3ccsc3)nc(-c3cccs3)c2)c1`, the inhibition was 34% in test [1], 5% in the test listed under Bos taurus [2], 12% in the test listed under Bos taurus [3] and 0% in test [4].
The like results for `Cc1ccc(-c2cc(-c3cccs3)nc(-c3sccc3C)c2)o1` were, in that order, 25%, 0%, 0% and 15%.
For `Cc1ccsc1-c1cc(-c2ccoc2)cc(-c2cccs2)n1`, in that order: 3%, 3%, 9% and 7%.
With `COc1cccc2c1C(=O)c1c(O)c3c(c(O)c1C2=O)C[C@@](O)(C(=O)CO)C[C@@H]3O[C@H]1C[C@H](N)[C@H](O)[C@H](C)O1` [DOXORUBICIN HYDROCHLORIDE], the pIC50 was 5.89 in the test with DU-145, 5.94 with MDA-MB-231 and 5.80 in the test with HeLa.
Turning to `c1coc(-c2cc(-c3ccsc3)nc(-c3ccsc3)c2)c1`, the inhibition in test [1] is 32%; in the test listed under Bos taurus [2], 0%; in the test listed under Bos taurus [3], 0%; in test [4], 0%.
With `Cc1ccc(-c2cc(-c3ccsc3)nc(-c3cccs3)c2)o1`, the inhibition amounted to 2% in [1], 0% in the test filed under Bos taurus [2], 0% in the test listed under Bos taurus [3] and 0% in [4].
